How the values were obtained:
Rattus norvegicus [1] = assay: Decrease in epididymis organ weight in male wistar rat at 5ml/kg, po qd measured on 15th day after 24 hrs of last dose; type: functional; set-up: scale not given: the % may be the effect or the level left
Rattus norvegicus [2] = assay: Increase in body weight gain in male wistar rat at 5ml/kg, po qd measured on 15th day after 24 hrs of last dose (Rvb=9.412+/-1.632g%); type: ADME, organism-based; conditions: in vivo
Rattus norvegicus [3] = assay: Effect on organ weight in male wistar rat assessed testis tissue weight per 100g at 5ml/kg, po qd measured on 15th day after 24 hrs of last dose (Rvb=1054.099+/- 55.648 mg/100g); type: ADME, organism-based; conditions: in vivo
Rattus norvegicus [4] = assay: Effect on organ weight in male wistar rat assessed as liver tissue weight per 100g at 5ml/kg, po qd measured on 15th day after 24 hrs of last dose (Rvb=2.994+/- 0.254 g/100g); type: ADME, organism-based; conditions: in vivo
Rattus norvegicus [5] = assay: Decrease in vas deferens organ weight in male wistar rat at 5ml/kg, po qd measured on 15th day after 24 hrs of last dose; type: functional; set-up: scale not given: the % may be the effect or the level left
[6] = molecular target: T1, 3-oxo-5-alpha-steroid 4-dehydrogenase 2 (Homo sapiens) (UniProt P31213); assay: Inhibition of human 5alpha-2 reductase expressed in HEK293 cells assessed as suppression of conversion of [3]androstenedione at 10 uM incubated for 30 mins by radioactivity-based HPLC analysis; type: cell-based
T1 sequence (whole entry): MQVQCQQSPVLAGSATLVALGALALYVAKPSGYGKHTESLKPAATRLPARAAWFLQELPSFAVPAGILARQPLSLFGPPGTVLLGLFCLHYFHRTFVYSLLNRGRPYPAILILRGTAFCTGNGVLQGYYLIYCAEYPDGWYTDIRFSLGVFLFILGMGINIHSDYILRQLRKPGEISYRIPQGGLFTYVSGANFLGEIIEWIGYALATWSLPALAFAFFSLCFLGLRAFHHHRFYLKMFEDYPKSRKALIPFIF
Method in brief: (§1)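 Stably transfected HEK293 lines expressing 5AR-1 (HEK-I) or 5AR-2 (HEK-II) were sonicated in saccharose/Tris/EDTA buffer. The suspension was incubated at 37 °C for 30 min with 500 nM androstenedione solution plus [3H]androstenedione and an NADP/glucose/G6PDH regenerating system. Test compounds were added in 2% DMSO. The reaction was stopped with ether; steroids were extracted and analysed by radio-HPLC.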

Rattus norvegicus [7] = assay: Decrease in ventral prostate organ weight in male wistar rat at 5ml/kg, po qd measured on 15th day after 24 hrs of last dose; type: functional, Prostate gland; set-up: scale not given: the % may be the effect or the level left
Rattus norvegicus [8] = assay: Effect on organ weight in male wistar rat assessed as epididymis tissue weight per 100g at 5ml/kg, po qd measured on 15th day after 24 hrs of last dose (Rvb=187.356+/- 5.961 mg/100g); type: functional
[9] = molecular target: T2, 3-oxo-5-alpha-steroid 4-dehydrogenase 1 (Homo sapiens) (UniProt P18405); assay: Inhibition of human 5alpha-1 reductase expressed in HEK293 cells assessed as suppression of conversion of [3]androstenedione at 10 uM incubated for 30 mins by radioactivity-based HPLC analysis; type: cell-based; method in brief: as §1
T2 sequence (whole entry): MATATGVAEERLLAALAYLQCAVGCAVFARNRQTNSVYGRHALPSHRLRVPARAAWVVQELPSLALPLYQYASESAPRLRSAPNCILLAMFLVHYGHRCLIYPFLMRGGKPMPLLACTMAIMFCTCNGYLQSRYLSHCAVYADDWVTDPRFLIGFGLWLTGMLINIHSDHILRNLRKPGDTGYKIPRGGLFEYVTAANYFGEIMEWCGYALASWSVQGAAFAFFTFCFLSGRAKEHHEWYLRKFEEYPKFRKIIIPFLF

Rattus norvegicus [10] = assay: Effect on organ weight in male wistar rat assessed as vas deferens tissue weight per 100g at 5ml/kg, po qd measured on 15th day after 24 hrs of last dose (Rvb=67.613+/-3.248 mg/100g); type: functional
Rattus norvegicus [11] = assay: Effect on organ weight in male wistar rat assessed as adrenal tissue weight per 100g at 5ml/kg, po qd measured on 15th day after 24 hrs of last dose (Rvb=14.762 +/-0.600 mg/100g); type: ADME, organism-based; conditions: in vivo
[12] = molecular target: T3, 3-oxo-5-alpha-steroid 4-dehydrogenase 1 (Homo sapiens, UniProt P18405); assay: Inhibition of human 5alpha-1 reductase expressed in HEK293 cells assessed as suppression of conversion of [3]androstenedione incubated for 30 mins by radioactivity-based HPLC analysis; type: cell-based; method in brief: as §1
T3 sequence (P18405 whole entry): T2 sequence (whole entry)

[13] = molecular target: T2, 3-oxo-5-alpha-steroid 4-dehydrogenase 1 (Homo sapiens); assay: Inhibition of human 5alpha-1 reductase expressed in HEK293 cells assessed as suppression of conversion of [3]androstenedione at 2 uM incubated for 30 mins by radioactivity-based HPLC analysis; type: cell-based
Method in brief: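 Lysates of stably transfected HEK293 cells (80% confluent cells sonicated in 300 mM saccharose, 5 mM Tris–HCl, 0.1 mM EDTA). Master mix: Tris buffer, androstenedione (500 nM solution) plus tracer [3H]androstenedione, NADP/glucose/glucose-6-P-dehydrogenase regenerating system; compound added in 2% DMSO. Cell suspension mixed 1:1 with master mix, 37 °C for 30 min. Stopped with ether; steroids extracted, dried, taken up in methanol, radio-HPLC.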

Rattus norvegicus [14] = assay: Effect on organ weight in male wistar rat assessed as dorsal prostate tissue weight per 100g at 5ml/kg, po qd measured on 15th day after 24 hrs of last dose (Rvb=50.325+/-7.519 mg/100g); type: functional, Prostate gland
Rattus norvegicus [15] = assay: Effect on organ weight in male wistar rat assessed as ventral prostate tissue weight per 100g at 5ml/kg, po qd measured on 15th day after 24 hrs of last dose (Rvb=59.494+/- 4.733 mg/100g); type: functional, Prostate gland
Rattus norvegicus [16] = assay: Toxicity in male wistar rat assessed induction of mortality at 5ml/kg, po qd measured on 15th day after 24 hrs of last dose; type: organism-based; conditions: in vivo
Method in brief: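 Mature male Wistar rats, groups of 5, standard diet. Compounds suspended in 0.50% CMC sodium given orally at 5 ml/kg once daily for 14 days; controls received vehicle only. Animals weighed and killed under ether on day 15, 24 h after last dose.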

[17] = molecular target: T4, 3-oxo-5-alpha-steroid 4-dehydrogenase 2 (Homo sapiens, UniProt P31213); assay: Inhibition of human 5alpha-2 reductase expressed in HEK293 cells assessed as suppression of conversion of [3]androstenedione incubated for 30 mins by radioactivity-based HPLC analysis; type: cell-based; method in brief: as §1
T4 sequence (P31213 whole entry): T1 sequence (whole entry)

Rattus norvegicus [18] = assay: Decrease in dorsal prostate organ weight in male wistar rat at 5ml/kg, po qd measured on 15th day after 24 hrs of last dose; type: functional, Prostate gland; set-up: scale not given: the % may be the effect or the level left
[19] = molecular target: T1, 3-oxo-5-alpha-steroid 4-dehydrogenase 2 (Homo sapiens); assay: Inhibition of human 5alpha-2 reductase expressed in HEK293 cells assessed as suppression of conversion of [3]androstenedione at 2 uM incubated for 30 mins by radioactivity-based HPLC analysis; type: cell-based; method in brief: as §1
[20] = Cytotoxicity against human DU145 cells by rapid colorimetric assay; type: functional, cell-based, DU-145; conditions: du-145
Method in brief: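 Antiproliferative test on DU-145 cells using the Mosmann method. Seven concentrations were tested in culture medium.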

Rattus norvegicus [21] = assay: Effect on organ weight in male wistar rat assessed as seminal vesicles tissue weight per 100g at 5ml/kg, po qd measured on 15th day after 24 hrs of last dose (Rvb=175.439+/-12.833 mg/100g); type: ADME, organism-based; conditions: in vivo

CC(=O)C1CC[C@H]2[C@@H]3CC=C4C=C(c5nnn[nH]5)CC[C@]4(C)[C@H]3CC[C@]12C (stereo partly specified)
Activity (Rattus norvegicus [1]): 31.76%
Activity (Rattus norvegicus [2]): 8.328 g%
Activity (Rattus norvegicus [3]): 844.538 mg
Activity (Rattus norvegicus [4]): 3.649 g
Activity (Rattus norvegicus [5]): 57.1%
inhibition [6]: 100%
Activity (Rattus norvegicus [7]): 35.4%
Activity (Rattus norvegicus [8]): 127.85 mg
inhibition [9]: 95%
Activity (Rattus norvegicus [10]): 29.009 mg
Activity (Rattus norvegicus [11]): 17.762 mg
IC50 [12]: 547 nM
inhibition [13]: 82.6%
Activity (Rattus norvegicus [14]): 41.379 mg
Activity (Rattus norvegicus [15]): 38.433 mg
Activity (Rattus norvegicus [16]): Non-toxic
IC50 [17]: 15.6 nM
Activity (Rattus norvegicus [18]): 17.78%
inhibition [19]: 100%
IC50 [20]: Not Active
Activity (Rattus norvegicus [21]): 78.265 mg
